ChEMBL document CHEMBL1121637, “Tumor inhibitory triazenes. 2. Variation of antitumor activity within an homologous series” (J Med Chem, 1980)

Legend:
Mus musculus [1] = test: Percent increase in life span of TLX/5 lymphoma bearing mice at dose of 100 mg/kg; assay type: functional
Summary of the method: (§1)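 Female CBA/LAC mice with subcutaneously transplanted TLX/5 lymphoma. Drug given i.p. in saline (about pH 7.5) once daily for 5 consecutive days, starting 3 days after transplant. Doses ran 12.5–400 mg/kg, with lower doses made by serial dilution. Five mice per dose; survival time compared with 10 untreated controls. ILS ≥20% counted significant. Minimum dose for 50% ILS expressed in mol/kg.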

Mus musculus [2] = test: Percent increase in life span of TLX/5 lymphoma bearing mice at dose of 25 mg/kg; assay type: functional
Mus musculus [3] = test: Percent increase in life span of TLX/5 lymphoma bearing mice at dose of 50 mg/kg; assay type: functional; summary of the method: as §1
Mus musculus [4] = test: Percent increase in life span of TLX/5 lymphoma bearing mice at dose of 200 mg/kg; assay type: functional; summary of the method: as §1
Mus musculus [5] = organism: Mus musculus; test: Minimum dose that causes 50% increase in life span in TLX/5 lymphoma bearing animal; assay type: functional; summary of the method: as §1
[6] = Solubility in sorensen's phosphate buffer at pH 7.4 and 25 degrees Centigrade.
Mus musculus [7] = test: Percent increase in life span of TLX/5 lymphoma bearing mice at dose of 12.5 mg/kg; assay type: functional; summary of the method: as §1
[8] = Partition coefficient was determined in octanol-saturated sorenson's pH 7.4 phosphate buffer and buffer-saturated octanol.; assay type: physicochemical; conditions: octanol/Sorensen's phosphate buffer
Summary of the method: (§2)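 Compound shaken 1 h at room temperature in 0.1 M Sorenson's phosphate buffer pre-saturated with octanol, filtered. A known volume was then shaken 1 h with a known volume of buffer-saturated octanol. Aqueous phase and initial filtrate diluted in ethanol, filtered, absorbance read at λmax. P = (aqueous vol × absorbance drop)/(final aqueous absorbance × octanol vol). Mean of at least two determinations.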

Mus musculus [9] = test: Percent increase in life span of TLX/5 lymphoma bearing mice at dose of 400 mg/kg; assay type: functional; summary of the method: as §1
Mus musculus [10] = test: Percent increase in life span of TLX/5 lymphoma bearing mice at dose of 100 mg/kg when 10 % acetone/Oil is given as vehicle; assay type: functional
Mus musculus [11] = test: Percent increase in life span of TLX/5 lymphoma bearing mice at dose of 25 mg/kg when 10 % acetone/Oil is given as vehicle; assay type: functional
Mus musculus [12] = test: Percent increase in life span of TLX/5 lymphoma bearing mice at dose of 400 mg/kg when 10 % acetone/Oil is given as vehicle; assay type: functional
Mus musculus [13] = test: Percent increase in life span of TLX/5 lymphoma bearing mice at dose of 50 mg/kg when 10 % acetone/Oil is given as vehicle; assay type: functional
Mus musculus [14] = test: Percent increase in life span of TLX/5 lymphoma bearing mice at dose of 12.5 mg/kg when 10 % acetone/Oil is given as vehicle; assay type: functional
Mus musculus [15] = test: Percent increase in life span of TLX/5 lymphoma bearing mice at dose of 200 mg/kg when 10 % acetone/Oil is given as vehicle; assay type: functional
Mus musculus [16] = test: Percent increase in life span of TLX/5 lymphoma bearing mice at dose of 100 mg/kg 200 mg/kg; assay type: functional; summary of the method: as §1
Mus musculus [17] = organism: Mus musculus; test: Minimum dose that causes 50% increase in life span in TLX/5 lymphoma bearing mice; assay type: functional; summary of the method: as §1
[18] = Partition coefficient between octanol-saturated sorenson's pH 7.4 phosphate buffer and buffer-saturated octanol.; assay type: physicochemical; conditions: octanol/Sorensen's phosphate buffer; summary of the method: as §2

SMILES	ILS at 100 mg/kg (Mus musculus [1])	ILS at 25 mg/kg (Mus musculus [2])	ILS at 50 mg/kg (Mus musculus [3])	ILS at 200 mg/kg (Mus musculus [4])	Dose (Mus musculus [5])	Solubility [6]	ILS at 12.5 mg/kg (Mus musculus [7])	logD [8]	ILS at 400 mg/kg (Mus musculus [9])	ILS at 100 mg/kg (Mus musculus [10])	ILS at 25 mg/kg (Mus musculus [11])	ILS at 400 mg/kg (Mus musculus [12])	ILS at 50 mg/kg (Mus musculus [13])	ILS at 12.5 mg/kg (Mus musculus [14])	ILS at 200 mg/kg (Mus musculus [15])	ILS at 200 mg/kg (Mus musculus [16])	Dose (Mus musculus [17])	logD [18]
CCC(C)CN(C)/N=N/c1ccc(C(=O)O)cc1 (centres undefined)	62%	11%	52%	60%	0.0002 mol/kg	0.0162 M l-1	7%	1.33	57%									
CCCCCCCCCCCCN(C)/N=N/c1ccc(C(=O)O)cc1						4.13e-6 M l-1												
CN(Cc1ccccc1)/N=N/c1ccc(C(=O)O)cc1	49%	6%	7%	-59%			6%		-61%									
CCCCN(C)/N=N/c1ccc(C(=O)O)cc1	47%	82%	86%	20%	5.3e-05 mol/kg	0.0155 M l-1	69%	0.97	-31%									
CN(C)/N=N/c1ccc(C(=O)O)cc1	34%	72%	83%	0%	6.2e-05 mol/kg		40%	-0.44	-34%	49%	51%	-36%	70%	19%	-4%			
C#CCN(C)/N=N/c1ccc(C(=O)O)cc1	70%	36%	76%	40%	0.00015 mol/kg		0%	0	-18%									
C=CCN(C)/N=N/c1ccc(C(=O)O)cc1	76%	11%	96%	56%	0.00017 mol/kg		1%	0.32	-25%									
CCCCCCN(C)/N=N/c1ccc(C(=O)O)cc1	73%	0%	18%	-8%	3e-05 mol/kg	0.00298 M l-1	0%	1.95	-53%									
CCCCCCCCN(C)/N=N/c1ccc(C(=O)O)cc1						0.000171 M l-1		2.77										
CCCCCCCN(C)/N=N/c1ccc(C(=O)O)cc1	9%	1%	5%	-19%		0.00041 M l-1	3%	2.58	-48%									
CCN(C)/N=N/c1ccc(C(=O)O)cc1	67%	79%	79%				44%		-21%							27%	7e-05 mol/kg	0.04
CCCCCN(C)/N=N/c1ccc(C(=O)O)cc1	61%	108%	75%	-61%	7.1e-05 mol/kg	0.00428 M l-1	10%	1.49	-61%									
CCCN(C)/N=N/c1ccc(C(=O)O)cc1	69%	69%	69%	57%	9.4e-05 mol/kg	0.0368 M l-1	13%	0.46	-3%									
CC(C)N(C)/N=N/c1ccc(C(=O)O)cc1	60%	90%	64%	45%	7e-05 mol/kg		37%	0.34	35%									
CN(C)/N=N/c1[nH]cnc1C(N)=O [DACARBAZINE]	55%	55%	59%	61%			55%		-11%									
